Data published in ChEMBL document CHEMBL1765045, “Fine-tuning the selectivity of aldosterone synthase inhibitors: structure-activity and structure-selectivity insights from studies of heteroaryl substituted 1,2,5,6-tetrahydropyrrolo[3,2,1-ij]quinolin-4-one derivatives” (J Med Chem, 2011).

Biological target: T1, CYP1A2 (Homo sapiens, UniProt P05177)
T1 sequence (P05177 whole entry): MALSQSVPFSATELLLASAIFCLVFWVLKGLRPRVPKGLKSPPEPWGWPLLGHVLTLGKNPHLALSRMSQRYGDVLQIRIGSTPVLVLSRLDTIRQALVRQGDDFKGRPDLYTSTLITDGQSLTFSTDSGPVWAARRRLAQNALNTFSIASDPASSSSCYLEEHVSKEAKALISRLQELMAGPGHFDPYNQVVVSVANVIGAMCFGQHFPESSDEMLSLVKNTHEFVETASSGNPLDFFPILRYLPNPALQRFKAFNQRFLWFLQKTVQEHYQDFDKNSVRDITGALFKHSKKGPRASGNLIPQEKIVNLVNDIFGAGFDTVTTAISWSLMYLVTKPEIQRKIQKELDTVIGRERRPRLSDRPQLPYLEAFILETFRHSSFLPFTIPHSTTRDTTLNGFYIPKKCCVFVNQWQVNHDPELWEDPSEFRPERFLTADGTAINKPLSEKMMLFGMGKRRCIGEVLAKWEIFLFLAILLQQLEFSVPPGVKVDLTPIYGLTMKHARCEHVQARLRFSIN
Experiment: Inhibition of CYP1A2 at 1 uM
Format: ADME
How it was run: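 Recombinant human CYP1A2, 2B6, 2C9, 2C19, 2D6 or 3A4 in baculovirus-infected insect microsomes (Supersomes), run per manufacturer's protocol. Inhibitor at 1 and 10 μM; percent inhibition is the mean of two experiments.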

inhibition at 1 µM: 41%
Compound: O=C1CCc2cc(-c3cccnc3)cc3c2N1CCC3
